# Only some compounds are listed: those with a hit (about 3.5% of all), similar ones and a draw of the others.
# RGS4 inh = inhibitors of human RGS4 | HEK293 M3R/RGS4 inducible, Fluo-4 calcium flux; stronger effect = higher value; triggered by carbachol at its EC20 | actives 0.45% (n = 310,000) | B-score at 10 µM | P49798;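 active = B-score, a plate-corrected calcium signal, over three deviations above library mean, with baseline fluorescence within five deviations of library mean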;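 also: RGS4 expression induced by doxycycline in cells with stable M3 receptor; B-score is computed from the integrated fluorescence ratio over baseline after carbachol; higher B-score means a larger calcium signal and so more RGS4 inhibition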
# Target sequence (P49798 whole entry, looked up): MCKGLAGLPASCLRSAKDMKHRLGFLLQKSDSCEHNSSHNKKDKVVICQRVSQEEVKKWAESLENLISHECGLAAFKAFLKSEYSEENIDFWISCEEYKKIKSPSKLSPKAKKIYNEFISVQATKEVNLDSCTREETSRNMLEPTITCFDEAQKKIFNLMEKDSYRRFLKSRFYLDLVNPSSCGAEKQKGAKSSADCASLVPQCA
# MrgX1 antag = human MrgX1 receptor antagonism, primary screen; Q96LB2; MRGX1-HEK293 calcium flux, Fluo-4, BAM8-22 antagonism; stronger effect = lower value; B-score at 10 µM; AID 588676; actives 1.3% (n = 310,000);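 active = calcium-response B-score plate-corrected more than 3 library SD below zero, starting fluorescence within 5 deviations, no agonist response on first addition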;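 also: peak minus trough fluorescence over baseline after final BAM8-22 challenge near maximal dose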
# Target sequence (Q96LB2 whole entry, looked up): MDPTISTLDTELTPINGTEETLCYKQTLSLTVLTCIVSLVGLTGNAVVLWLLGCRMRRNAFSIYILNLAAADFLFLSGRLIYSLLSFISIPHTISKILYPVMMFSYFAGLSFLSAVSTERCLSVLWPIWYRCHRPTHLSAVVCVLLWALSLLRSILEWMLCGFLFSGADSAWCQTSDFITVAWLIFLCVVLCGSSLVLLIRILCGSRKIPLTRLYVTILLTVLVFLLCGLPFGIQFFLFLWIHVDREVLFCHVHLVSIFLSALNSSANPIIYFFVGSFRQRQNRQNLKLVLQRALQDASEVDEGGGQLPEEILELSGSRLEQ
# RGS4 act = potentiators or activators of RGS4 | HEK293 M3R/inducible RGS4, carbachol calcium flux Fluo4; stronger effect = lower value | B-score at 10 µM | actives 0.92% (n = 310,000);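 active = B-score of the integrated calcium signal more than 4 SD below the library mean, with starting fluorescence not abnormally high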;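 also: negative B-score means reduced calcium response which marks RGS4 activation or potentiation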
#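 test system = HEK293 cells with stable M3R and inducible RGS4 | schedule = recording 10 s baseline at 1 Hz, 100 s post-agonist | technique = Fluo4-AM (2 µM) calcium-flux fluorescence, kinetic read | measure = Agonist-evoked peak-minus-minimum fluorescence over baseline, integrated ratio, B score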
# MrgX1 ag = agonists of human MrgX1 receptor; Q96LB2; MrgX1-HEK293 cells, Fluo-4 calcium fluorescence, agonist mode; stronger effect = higher value; B-score at 10 µM; actives 0.44% (n = 310,000); AID 588627;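 active = calcium response B-score plate-corrected fluorescence ratio at least 3 library SD, with starting fluorescence B-score inside 5 SD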
#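 Test system: HEK293 cells stably expressing human MrgX1 receptor; Input: fifteen thousand cells per well; Dosing: compound delivered in addition one of three; Schedule: overnight seeding, then 1 h dark dye loading; Technique: Fluo-4 NW calcium fluorescence; Measure: B-scored fluorescence response ratio; Controls: positive and negative controls per plate.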
# MrgX1 allo act = human MrgX1 positive allosteric modulation, primary screen; Q96LB2; MrgX1-HEK293, Fluo-4 calcium flux, FDSS; stronger effect = higher value; B-score at 10 µM; actives 0.63% (n = 310,000);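 active = plate-corrected calcium response at least 3 library SD above typical, normal starting fluorescence, not activating the receptor alone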;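 also: compound read alongside a low EC10 to EC30 dose of BAM8-22 agonist; peak minus trough fluorescence over baseline measured at the second addition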
# RGS4 block valid = validation of RGS4 inhibitors; shares compounds with RGS4 inh; HEK293 M3R/RGS4, carbachol calcium Fluo-4 fluorescence; carbachol added at its EC20; 0 = buffer wells, 100 = carbachol control; calcium response, % at 10 µM; actives 65% (n = 1,700); AID 492999;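 active = duplicate-averaged calcium response above the buffer-only control mean plus 5 SD of those controls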;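 also: integrated fluorescence ratio F max minus min over baseline F0; higher response in RGS4-induced cells means RGS4 inhibition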
# M3R Ca ctr = non-induced cell nonspecific activity of RGS4 inhibitors; AID 493000; activity (percent), % at 10 µM; shares compounds with RGS4 inh; actives 20% (n = 1,900); HEK293 M3R non-induced, carbachol calcium Fluo-4; submaximal (EC20) carbachol stimulus; buffer wells 0%, carbachol control wells 100%; call rule not given here;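 also: RGS4 induction absent so cells express M3R without RGS4; higher means more calcium signal and flags a non-specific hit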
# RGS4 inh ctr2 = second counter-screen for RGS4 inhibitors: non-induced cells without carbachol. shares compounds with RGS4 inh. HEK293 M3R/RGS4 non-induced, Fluo-4 calcium, no carbachol; normalised: buffer wells 0%, carbachol wells 100%. calcium response (agonist-mode artifact), % at 10 µM. actives 22% (n = 1,900). AID 493001;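 active = duplicate-averaged calcium rise in uninduced cells above buffer wells' mean plus 5 SD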
# Active calls of the source: *; i = inactive; / = not tested or not shown.
SMILES,RGS4 inh,MrgX1 antag,RGS4 act,MrgX1 ag,MrgX1 allo act,RGS4 block valid,M3R Ca ctr,RGS4 inh ctr2
Cc1cccc(-n2nnnc2SCC(=O)c2cc(C)n(CC3CCCO3)c2C)c1 (centres undefined),i,i,i,i,i,/,/,/
Oc1ccc(-c2nc(-c3ccc(O)c(O)c3)cs2)cc1,i,i,i,i,i,i,i,i
O=C(NC(C(=O)N/N=C/c1cccc2ccccc12)c1n[nH]c(=O)c2ccccc12)c1ccccc1 (centres undefined),14*,i,i,i,i,24%*,30%*,i
Cc1ccc2occ(/C=N/NC(N)=S)c(=O)c2c1,11*,i,i,i,i,54%*,66%*,i
CCn1c2ccccc2c2cc(NC(=O)CSc3nnc(-c4ccc(OC)c(OC)c4)n3N)ccc21,i,i,i,i,i,i,i,i
COc1ccc(OC)c(/C=C/c2[nH]c(=O)[nH]c(=O)c2[N+](=O)[O-])c1,10*,/,i,/,/,34%*,i,i
CCOC(=O)[C@@H]1[C@H]2COc3ccccc3[C@@H]2N2C(=O)N(c3ccc(F)cc3)C(=O)[C@]12C,i,i,i,i,i,i,i,i
c1ccc(Nc2nc(N3CCCC3)nc(N3CCOCC3)n2)cc1,i,i,i,i,i,i,i,i
CCc1nnc(NS(=O)(=O)c2ccc(N=Cc3c(C)[nH]n(-c4ccc(C)c(C)c4)c3=O)cc2)s1,i,i,i,i,i,i,i,i
CC1CC(C)CN(CCCn2c(=S)[nH]c3ccccc3c2=O)C1 (centres undefined),13*,i,i,i,i,92%*,77%*,11%*
COc1ccc(CCNC(=O)COc2ccc(S(=O)(=O)NC3CCCCC3)cc2Cl)cc1,i,i,i,i,i,/,/,/
Brc1ccc(C2Nc3cccc4cccc(c34)N2)o1,5.2*,i,i,i,i,i,i,i
COc1ccc([N+](=O)[O-])cc1/C=N/Nc1nc(N2CCCCC2)nc(N2CCCCC2)n1,4.8*,i,i,i,i,10%*,i,i
COc1ccc(/C=C/C(O)=C2/C(=O)N(C)C3(C)CC2c2ccccc2O3)cc1 (centres undefined),i,i,i,i,i,/,/,/
Cc1ccc(Cc2cc(-c3ccc(C)cc3)n[nH]c2=O)cc1,i,i,i,i,i,/,i,i
CC[n+]1c(C)sc2cc(C)ccc21,i,i,i,i,i,/,/,/
COc1ccc(Nc2nc(N3CCCCC3)nc(N3CCCCC3)n2)c(OC)c1,5.5*,i,i,i,i,9.0%*,i,i
COC(=O)c1ccc(NC(=S)Nc2ccccc2)cc1,i,i,i,i,i,/,/,/
Cc1sc2nc(SCC(=O)NCc3ccco3)n(Cc3ccccc3)c(=O)c2c1C,i,i,i,i,i,/,/,/
CC(=O)c1ccc(NC(=S)N(CCCN(C)C)Cc2ccccc2)cc1,i,i,i,i,i,/,/,/
O=C1CC(c2ccc(F)cc2)SC(N(c2ccccc2)c2ccccc2)=N1 (centres undefined),i,i,i,i,i,/,/,/
O=C(O)CCCN1C(=O)/C(=C/c2ccc(-c3nc4ccccc4s3)o2)SC1=S,22*,i,-9.2*,i,i,8.0%*,i,389%*
COc1cc2c(cc1OC)-c1cc(Nc3ccc(F)cc3)nc(=O)n1CC2,i,i,i,i,i,i,i,i
O=C(/C=C/c1ccnc2ccccc12)c1cccs1,14*,i,i,i,i,18%*,41%*,i
Cc1cc(C)n(/N=C/c2ccccc2O)c(=O)c1,i,i,i,i,i,/,/,/
SMILES,RGS4 inh,MrgX1 antag,RGS4 act,MrgX1 ag,MrgX1 allo act,RGS4 block valid,M3R Ca ctr,RGS4 inh ctr2
CCc1ccc(Nc2nc(N)nc(CSc3nc4ccccc4s3)n2)cc1,i,i,i,i,i,i,i,i
COc1ccc(-c2csc(NC(C)c3nc4cc(Cl)c(N5CCCCC5)cc4n3CCOCCO)n2)cc1 (centres undefined),i,i,i,i,i,i,i,i
CN1C(=O)C(CCC(N)=O)NC1=S (centres undefined),i,i,i,i,i,/,/,/
CC(=O)Nc1ccc(S(=O)(=O)Nc2cc([N+](=O)[O-])ccc2C)cc1,i,i,i,i,i,/,/,/
COc1cccc(/C=N/c2sc(Cc3ccccc3)c(C)c2C(N)=O)c1O,5*,i,i,i,i,24%*,36%*,i
Fc1ccc2c(c1)/C(=N/Nc1ccccn1)CCS2,12*,i,i,i,i,14%*,i,i
Nc1nc(Nc2cccc(Cl)c2)nc(NCc2ccco2)c1[N+](=O)[O-],17*,i,i,i,i,11%*,i,i
Cc1ccc(N2CC(NS(=O)(=O)c3cccs3)CC2=O)cc1C (centres undefined),i,i,i,i,i,/,/,/
Cc1cc(C(=O)N(CCC#N)Cc2cccs2)no1,i,i,i,i,i,/,/,/
C/C(Cl)=C/Cn1c(N2CCCC2)nc2c1c(=O)[nH]c(=O)n2C,i,i,i,i,i,/,/,/
O=C(Cc1cccs1)N1CCN(c2ccccn2)CC1,i,i,i,i,i,/,/,/
Cc1ncc(CO)c(/C=N/NC(=O)c2cc3c(s2)CCCC3)c1O,7.2*,i,i,i,i,102%*,78%*,35%*
CCOc1cc(/C=C2\COc3ccccc3C2=O)cc(Br)c1OCC(=O)N(C)C,8.3*,i,i,i,i,27%*,i,i
Cc1nn(CC(=O)NCCc2cccs2)c(=O)c2nn(-c3ccccc3)c(C)c12,i,i,i,i,i,/,i,35%*
CC(C)Sc1cc(N2CCOCC2)nc(-c2ccccc2)n1,i,i,i,i,i,i,30%*,10%*
